In ChEMBL document CHEMBL1641417, “Cytotoxicity and topoisomerase I/II inhibition of glycosylated 2-phenyl-indoles, 2-phenyl-benzo[b]thiophenes and 2-phenyl-benzo[b]furans” (Bioorg Med Chem, 2011):
The source made the active and inactive calls. The rule behind the calls is not given here.

Tests used:
[1] = test system: HepG2; test: Cytotoxicity against human HepG2 cells assessed as cell viability at 25 uM after 24 hrs by MTS assay; format: functional; details: HepG2, 24 h, read-out: Activity
[2] = target: T1, DNA topoisomerase 1 (Homo sapiens) (UniProt P11387); test: Inhibition of human recombinant DNA topoisomerase 1-mediated DNA cleavage assessed as decrease in relaxation of supercoiled plasmid substrate DNA at 100 uM after 30 mins by agarose gel electrophoresis
T1 sequence (whole entry): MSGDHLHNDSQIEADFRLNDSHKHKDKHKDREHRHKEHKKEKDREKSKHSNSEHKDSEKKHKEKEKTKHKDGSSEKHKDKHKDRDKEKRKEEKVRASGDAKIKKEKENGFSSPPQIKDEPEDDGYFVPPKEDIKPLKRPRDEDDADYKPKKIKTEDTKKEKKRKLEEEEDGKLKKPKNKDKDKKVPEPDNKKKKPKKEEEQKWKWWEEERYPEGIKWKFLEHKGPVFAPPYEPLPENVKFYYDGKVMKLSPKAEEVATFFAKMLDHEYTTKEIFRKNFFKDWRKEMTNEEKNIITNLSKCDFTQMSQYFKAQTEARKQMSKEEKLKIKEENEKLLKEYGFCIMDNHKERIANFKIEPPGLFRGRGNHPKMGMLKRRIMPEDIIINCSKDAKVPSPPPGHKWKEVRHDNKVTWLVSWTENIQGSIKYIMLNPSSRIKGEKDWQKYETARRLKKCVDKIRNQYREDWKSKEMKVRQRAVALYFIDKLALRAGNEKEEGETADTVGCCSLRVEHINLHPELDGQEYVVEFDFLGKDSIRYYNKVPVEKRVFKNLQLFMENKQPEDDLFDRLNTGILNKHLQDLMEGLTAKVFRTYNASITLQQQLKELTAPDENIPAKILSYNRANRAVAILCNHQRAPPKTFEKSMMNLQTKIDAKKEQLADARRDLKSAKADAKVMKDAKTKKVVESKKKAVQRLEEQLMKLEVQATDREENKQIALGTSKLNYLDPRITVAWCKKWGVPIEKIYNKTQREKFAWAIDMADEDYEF

[3] = target: DNA topoisomerase 2-alpha (Homo sapiens) (UniProt P11388); test: Inhibition of human recombinant DNA topoisomerase 2alpha-mediated DNA cleavage assessed as decrease in relaxation of supercoiled plasmid substrate DNA at 100 uM after 30 mins by agarose gel electrophoresis
[4] = test system: MCF7; test: Cytotoxicity against human MCF7 cells after 72 hrs by MTS assay; details: MCF7, 72 h
[5] = test system: HT-29; test: Cytotoxicity against human HT-29 cells after 72 hrs by MTS assay; details: HT-29, 72 h
[6] = test system: HepG2; test: Cytotoxicity against human HepG2 cells after 72 hrs by MTS assay; details: HepG2, 72 h
[7] = test system: Nucleic Acid; test: Binding affinity to DNA by ethidium bromide staining-based FID assay; design: concentration or dose not given beside the values
[8] = test system: MCF7; test: Cytotoxicity against human MCF7 cells at 25 uM after 72 hrs by MTS assay
[9] = test system: HT-29; test: Cytotoxicity against human HT-29 cells at 25 uM after 72 hrs by MTS assay
[10] = test system: HepG2; test: Cytotoxicity against human HepG2 cells at 25 uM after 72 hrs by MTS assay
[11] = test system: MCF7; test: Cytotoxicity against human MCF7 cells assessed as cell viability at 25 uM after 72 hrs by MTS assay; details: MCF7, 72 h
[12] = test system: HT-29; test: Cytotoxicity against human HT-29 cells assessed as cell viability at 25 uM after 72 hrs by MTS assay; details: HT-29, 72 h
[13] = test system: MCF7; test: Cytotoxicity against human MCF7 cells assessed as cell viability at 100 uM after 72 hrs by MTS assay; details: MCF7, 72 h
[14] = test system: HT-29; test: Cytotoxicity against human HT-29 cells assessed as cell viability at 100 uM after 72 hrs by MTS assay; details: HT-29, 72 h
[15] = test system: HepG2; test: Cytotoxicity against human HepG2 cells assessed as cell viability at 100 uM after 72 hrs by MTS assay; details: HepG2, 72 h
[16] = Cytotoxicity against human CRL7761 cells after 3 days by MTS assay; format: cell-based; details: 72 h
Procedure, shortened: (§1)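 Non-tumour cells were CRL-7761 human skin, Vero monkey kidney (DMEM high glucose, 5% FBS, 10 mM HEPES) and NIH/3T3 mouse (DMEM, 10% calf serum). Cells were seeded, left 24 h, then switched to serum-free DMEM-F12 with albumin, transferrin and insulin, with or without compound. Exposure was 3 days at 37 °C.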

[17] = test system: Vero; test: Cytotoxicity against african green monkey Vero cells after 3 days by MTS assay; format: cell-based; details: Chlorocebus sabaeus, 72 h; procedure, shortened: as §1
[18] = Cytotoxicity against mouse NIH/3T3 cells after 3 days by MTS assay; format: cell-based; details: NIH3T3, 72 h; procedure, shortened: as §1
[19] = target: DNA topoisomerase 2-alpha (Homo sapiens) (UniProt P11388); test: Inhibition of human recombinant DNA topoisomerase 2alpha-mediated DNA cleavage assessed as decrease in relaxation of supercoiled plasmid substrate DNA at 20 uM after 30 mins by agarose gel electrophoresis

Chain of DNA topoisomerase 2-alpha (Homo sapiens) (P11388 whole entry): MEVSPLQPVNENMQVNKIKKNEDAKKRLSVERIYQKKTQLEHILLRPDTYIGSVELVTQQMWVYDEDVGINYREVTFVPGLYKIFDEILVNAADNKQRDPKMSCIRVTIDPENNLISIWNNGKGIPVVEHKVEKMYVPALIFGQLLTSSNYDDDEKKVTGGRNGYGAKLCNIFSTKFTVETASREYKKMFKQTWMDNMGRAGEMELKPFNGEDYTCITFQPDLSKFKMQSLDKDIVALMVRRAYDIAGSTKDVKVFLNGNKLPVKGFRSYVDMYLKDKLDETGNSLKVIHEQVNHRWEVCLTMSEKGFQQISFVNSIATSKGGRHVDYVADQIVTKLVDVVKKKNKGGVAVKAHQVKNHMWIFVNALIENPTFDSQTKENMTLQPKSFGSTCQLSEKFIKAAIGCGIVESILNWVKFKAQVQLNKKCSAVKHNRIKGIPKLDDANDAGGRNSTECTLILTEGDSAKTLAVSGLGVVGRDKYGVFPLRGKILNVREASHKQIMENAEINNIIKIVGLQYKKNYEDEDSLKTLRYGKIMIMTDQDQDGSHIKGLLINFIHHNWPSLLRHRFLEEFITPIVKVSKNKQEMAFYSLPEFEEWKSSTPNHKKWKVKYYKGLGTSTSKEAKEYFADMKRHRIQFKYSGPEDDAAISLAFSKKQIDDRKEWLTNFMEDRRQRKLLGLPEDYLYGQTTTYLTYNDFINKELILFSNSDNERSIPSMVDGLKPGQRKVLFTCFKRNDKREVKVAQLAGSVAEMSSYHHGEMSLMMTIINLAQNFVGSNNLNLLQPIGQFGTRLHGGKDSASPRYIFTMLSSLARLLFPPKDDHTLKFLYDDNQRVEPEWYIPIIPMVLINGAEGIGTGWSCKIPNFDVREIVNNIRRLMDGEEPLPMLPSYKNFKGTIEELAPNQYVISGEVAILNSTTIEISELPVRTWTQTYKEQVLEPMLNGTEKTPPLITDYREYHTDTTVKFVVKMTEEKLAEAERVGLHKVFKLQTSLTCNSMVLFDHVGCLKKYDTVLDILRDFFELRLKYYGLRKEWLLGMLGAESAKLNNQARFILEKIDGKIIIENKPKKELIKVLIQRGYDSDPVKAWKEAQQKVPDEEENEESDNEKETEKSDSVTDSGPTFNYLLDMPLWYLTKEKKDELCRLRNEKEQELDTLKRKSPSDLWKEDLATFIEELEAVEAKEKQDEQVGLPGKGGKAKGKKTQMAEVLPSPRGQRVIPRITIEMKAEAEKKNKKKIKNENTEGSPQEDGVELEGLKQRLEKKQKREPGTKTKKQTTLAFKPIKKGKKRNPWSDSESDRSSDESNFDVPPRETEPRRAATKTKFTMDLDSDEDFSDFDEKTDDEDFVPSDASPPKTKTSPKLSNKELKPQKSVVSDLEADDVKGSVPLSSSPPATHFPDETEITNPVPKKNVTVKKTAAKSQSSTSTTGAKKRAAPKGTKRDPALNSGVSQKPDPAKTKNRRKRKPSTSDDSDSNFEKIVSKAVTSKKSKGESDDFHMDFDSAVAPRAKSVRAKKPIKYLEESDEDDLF

inhibition [2] [%] | inhibition [3] [%] | Activity [7] [%] | inhibition [19] | SMILES | viability at 25 µM [1] [%] | IC50 [4] [µM] | IC50 [5] [µM] | IC50 [6] [µM] | Activity [8] [%] | Activity [9] [%] | Activity [10] [%] | viability at 25 µM [11] [%] | viability at 25 µM [12] [%] | viability at 100 µM [13] [%] | viability at 100 µM [14] [%] | viability at 100 µM [15] [%] | IC50 [16] [µM] | IC50 [17] [µM] | IC50 [18] [µM]
32.2 | 22.2 | 73.6 |  | C[C@@H]1O[C@@H](OCC#Cc2c(-c3ccccc3)sc3ccccc23)C[C@H](N)[C@H]1O | 2 | 15.8 | 10.9 | 17.2 | 100 | 100 | 100 | 2 | < 1 |  |  |  |  |  | 
 |  |  |  | Cc1ccc(S(=O)(=O)n2c(-c3ccccc3)cc3ccccc32)cc1 | 54 |  |  |  |  |  |  |  | 39 | 71 | 12 | 37 |  |  | 
36.9 | 5.8 | 67.5 |  | C[C@@H]1O[C@@H](OCC#Cc2c(-c3ccccc3)sc3ccccc23)C[C@H](N)[C@@H]1O | < 1 | 7.1 | 2.6 | 6 | 100 | 100 | 100 | < 1 | < 1 |  |  |  | 22.2 | 9.4 | 5.7
8.2 | 55.5 | 76.5 | inactive | C[C@@H]1O[C@@H](OCC#Cc2c(-c3ccccc3)[nH]c3ccccc23)C[C@H](N)[C@H]1O | < 1 | 17.3 | 19.3 | 16.2 | 100 |  | 100 | 2 | 7 |  |  |  |  |  | 
 |  |  |  | C#CCO[C@H]1C[C@H](N)[C@H](O)[C@H](C)O1 |  |  |  |  |  |  |  |  |  | 109 | 96 | 101 |  |  | 
20.2 | 0 | 68.5 |  | C[C@@H]1O[C@@H](OCC#Cc2c(-c3ccccc3)oc3ccccc23)CC[C@@H]1N | < 1 | 10.3 | 6.5 | 7.9 | 100 | 100 | 100 | < 1 | < 1 |  |  |  | > 25 | 10.9 | 3.7
 |  |  |  | c1ccc(-c2cc3ccccc3o2)cc1 |  |  |  |  |  |  |  |  |  | 107 | 80 | 88 |  |  | 
7.9 | 16.4 | 79.9 |  | C[C@@H]1O[C@@H](OCC#Cc2c(-c3ccccc3)sc3ccccc23)CC[C@@H]1N | < 1 | 7.1 | 5.9 | 8.8 | 100 | 100 | 100 | < 1 | < 1 |  |  |  | > 25 | 18.1 | 9.8
 |  |  |  | C#CCO[C@H]1C[C@H](N)[C@@H](O)[C@H](C)O1 |  |  |  |  |  |  |  |  |  | 123 | 91 | 105 |  |  | 
 |  |  |  | Ic1c(-c2ccccc2)oc2ccccc12 |  |  |  |  |  |  |  |  |  | 128 | 97 | 84 |  |  | 
 |  |  |  | OCC#Cc1c(-c2ccccc2)[nH]c2ccccc12 | 87 |  |  |  | 100 | 100 | 100 | 121 | 81 | 109 | 79 | 87 |  |  | 
